# Source: ChEMBL document CHEMBL5303300, “EUbOPEN Chemogenomics Library - Multiplex” (2023)
# Several values for one entry are separate records, joined by “and”; a condition that tells them apart may be missing. Identical values can stand only once.
# Tested on: HEK-293T
# Experiment: Multiplex assay against HEK293T
# Type: toxicity, cell-based
# Conditions: human, number of replicates 2
# How it was run: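 Values for tubulin, mitochondrial-mass and membrane-permeability phenotypes are per cents of cells with healthy nuclei. These cells were identified by CellPathfinder machine-learning gating of live cells that had been stained at seeding with Hoechst33342, BioTracker Green Microtubule Cytoskeleton Dye, MitoTracker Red and Annexin V Alexa Fluor 680 and imaged on a CQ1 microscope at 37°C and 5% CO2 after compound addition. The gating first set Hoechst high-intensity objects apart from normal cells, then split normal cells into healthy, pyknosed or fragmented nuclei, and pyknosed cells into mitotic or apoptotic.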
# [1] = 12 h, 1 µM, compound concentration 1 uM
# [2] = 12 h, 10 µM, compound concentration 10 uM
# [3] = 24 h, 1 µM, compound concentration 1 uM
# [4] = 24 h, 10 µM, compound concentration 10 uM
# [5] = 48 h, 1 µM, compound concentration 1 uM
# [6] = 48 h, 10 µM, compound concentration 10 uM
compound,measurement,setting,value
CCN1C(=O)N(c2c(F)c(OC)cc(OC)c2F)Cc2cnc3[nH]c(CN4CCOCC4)cc3c21 [PEMIGATINIB],Population Apoptotic (%),[1],58% and 63%
same,Population Fragmented Nuclei (%),[1],3%
same,Population Healthy Nuclei (%),[1],82% and 83%
same,Population Hoechst High Intensity Objects (%),[1],7% and 9%
same,Population Membrane Permeable-Phenotype (%),[1],3% and 0%
same,Population Mitochondria Different-Phenotype (%),[1],15% and 20%
same,Population Mitotic Cells (%),[1],41% and 36%
same,Population Normal (%),[1],92% and 90%
same,Population Pyknosed Nuclei (%),[1],13%
same,Population Tubulin-Different-Phenotype (%),[1],51% and 60%
same,Total Cell Count,[1],617 and 677
same,Population Apoptotic (%),[2],64% and 53%
same,Population Fragmented Nuclei (%),[2],4% and 2%
same,Population Healthy Nuclei (%),[2],83% and 87%
same,Population Hoechst High Intensity Objects (%),[2],12% and 8%
same,Population Membrane Permeable-Phenotype (%),[2],2%
same,Population Mitochondria Different-Phenotype (%),[2],31% and 18%
same,Population Mitotic Cells (%),[2],35% and 46%
same,Population Normal (%),[2],87% and 91%
same,Population Pyknosed Nuclei (%),[2],11% and 9%
same,Population Tubulin-Different-Phenotype (%),[2],77% and 68%
same,Total Cell Count,[2],550 and 620
same,Population Apoptotic (%),[3],41% and 56%
same,Population Fragmented Nuclei (%),[3],8% and 7%
same,Population Healthy Nuclei (%),[3],82% and 83%
same,Population Hoechst High Intensity Objects (%),[3],7% and 8%
same,Population Membrane Permeable-Phenotype (%),[3],3% and 1%
same,Population Mitochondria Different-Phenotype (%),[3],7% and 5%
same,Population Mitotic Cells (%),[3],58% and 43%
same,Population Normal (%),[3],92% and 91%
same,Population Pyknosed Nuclei (%),[3],9%
same,Population Tubulin-Different-Phenotype (%),[3],29% and 30%
same,Total Cell Count,[3],1042 and 1171
same,Population Apoptotic (%),[4],52% and 58%
same,Population Fragmented Nuclei (%),[4],4% and 5%
same,Population Healthy Nuclei (%),[4],86% and 89%
same,Population Hoechst High Intensity Objects (%),[4],12% and 11%
same,Population Membrane Permeable-Phenotype (%),[4],1%
same,Population Mitochondria Different-Phenotype (%),[4],19% and 16%
same,Population Mitotic Cells (%),[4],47% and 41%
same,Population Normal (%),[4],87% and 88%
same,Population Pyknosed Nuclei (%),[4],8% and 4%
same,Population Tubulin-Different-Phenotype (%),[4],71% and 61%
same,Total Cell Count,[4],678 and 726
same,Population Apoptotic (%),[5],17%
same,Population Fragmented Nuclei (%),[5],14% and 12%
same,Population Healthy Nuclei (%),[5],83% and 84%
same,Population Hoechst High Intensity Objects (%),[5],7% and 9%
same,Population Membrane Permeable-Phenotype (%),[5],6% and 2%
same,Population Mitochondria Different-Phenotype (%),[5],0%
same,Population Mitotic Cells (%),[5],82%
same,Population Normal (%),[5],92% and 90%
same,Population Pyknosed Nuclei (%),[5],2% and 3%
same,Population Tubulin-Different-Phenotype (%),[5],10% and 18%
same,Total Cell Count,[5],2805 and 2683
same,Population Apoptotic (%),[6],33% and 24%
same,Population Fragmented Nuclei (%),[6],9% and 10%
same,Population Healthy Nuclei (%),[6],87% and 86%
same,Population Hoechst High Intensity Objects (%),[6],13% and 12%
same,Population Membrane Permeable-Phenotype (%),[6],3% and 4%
same,Population Mitochondria Different-Phenotype (%),[6],2% and 4%
same,Population Mitotic Cells (%),[6],66% and 75%
same,Population Normal (%),[6],86% and 87%
same,Population Pyknosed Nuclei (%),[6],3%
same,Population Tubulin-Different-Phenotype (%),[6],55%
same,Total Cell Count,[6],1120 and 944
COc1ccc(F)c(F)c1C(=O)c1cnc(NC2CCN(S(C)(=O)=O)CC2)nc1N [RG-547],Population Apoptotic (%),[1],71% and 70%
same,Population Fragmented Nuclei (%),[1],1% and 3%
same,Population Healthy Nuclei (%),[1],86% and 87%
same,Population Hoechst High Intensity Objects (%),[1],8%
same,Population Membrane Permeable-Phenotype (%),[1],4%
same,Population Mitochondria Different-Phenotype (%),[1],21% and 18%
same,Population Mitotic Cells (%),[1],28% and 29%
same,Population Normal (%),[1],91%
same,Population Pyknosed Nuclei (%),[1],11% and 8%
same,Population Tubulin-Different-Phenotype (%),[1],57% and 48%
same,Total Cell Count,[1],469 and 554
same,Population Apoptotic (%),[2],62% and 82%
same,Population Fragmented Nuclei (%),[2],3% and 4%
same,Population Healthy Nuclei (%),[2],91% and 86%
same,Population Hoechst High Intensity Objects (%),[2],8% and 11%
same,Population Membrane Permeable-Phenotype (%),[2],2% and 1%
same,Population Mitochondria Different-Phenotype (%),[2],24% and 33%
same,Population Mitotic Cells (%),[2],37% and 17%
same,Population Normal (%),[2],91% and 88%
same,Population Pyknosed Nuclei (%),[2],5% and 8%
same,Population Tubulin-Different-Phenotype (%),[2],59% and 65%
same,Total Cell Count,[2],491 and 448
same,Population Apoptotic (%),[3],86% and 67%
same,Population Fragmented Nuclei (%),[3],3% and 5%
same,Population Healthy Nuclei (%),[3],90% and 87%
same,Population Hoechst High Intensity Objects (%),[3],5% and 7%
same,Population Membrane Permeable-Phenotype (%),[3],5% and 3%
same,Population Mitochondria Different-Phenotype (%),[3],8% and 9%
same,Population Mitotic Cells (%),[3],13% and 32%
same,Population Normal (%),[3],94% and 92%
same,Population Pyknosed Nuclei (%),[3],5% and 7%
same,Population Tubulin-Different-Phenotype (%),[3],33% and 37%
same,Total Cell Count,[3],670 and 592
same,Population Apoptotic (%),[4],63% and 66%
same,Population Fragmented Nuclei (%),[4],4% and 2%
same,Population Healthy Nuclei (%),[4],89% and 87%
same,Population Hoechst High Intensity Objects (%),[4],9% and 15%
same,Population Membrane Permeable-Phenotype (%),[4],0%
same,Population Mitochondria Different-Phenotype (%),[4],42% and 37%
same,Population Mitotic Cells (%),[4],36% and 33%
same,Population Normal (%),[4],90% and 84%
same,Population Pyknosed Nuclei (%),[4],6% and 9%
same,Population Tubulin-Different-Phenotype (%),[4],63% and 61%
same,Total Cell Count,[4],395 and 403
same,Population Apoptotic (%),[5],61% and 72%
same,Population Fragmented Nuclei (%),[5],11%
same,Population Healthy Nuclei (%),[5],86%
same,Population Hoechst High Intensity Objects (%),[5],5%
same,Population Membrane Permeable-Phenotype (%),[5],1% and 2%
same,Population Mitochondria Different-Phenotype (%),[5],2% and 4%
same,Population Mitotic Cells (%),[5],38% and 27%
same,Population Normal (%),[5],94%
same,Population Pyknosed Nuclei (%),[5],1%
same,Population Tubulin-Different-Phenotype (%),[5],24% and 25%
same,Total Cell Count,[5],841 and 644
same,Population Apoptotic (%),[6],73% and 80%
same,Population Fragmented Nuclei (%),[6],5%
same,Population Healthy Nuclei (%),[6],89% and 84%
same,Population Hoechst High Intensity Objects (%),[6],17% and 13%
same,Population Membrane Permeable-Phenotype (%),[6],0%
same,Population Mitochondria Different-Phenotype (%),[6],50% and 55%
same,Population Mitotic Cells (%),[6],26% and 20%
same,Population Normal (%),[6],82% and 86%
same,Population Pyknosed Nuclei (%),[6],5% and 10%
same,Population Tubulin-Different-Phenotype (%),[6],67% and 65%
same,Total Cell Count,[6],329 and 336
